Measurements: ChEMBL document CHEMBL2380295, “Structure-activity studies on the side chain of a simplified analog of aplysiatoxin (aplog-1) with anti-proliferative activity” (Bioorg Med Chem, 2013)

What was measured:
[1] = Growth inhibition of human BSY1 cells after 48 hrs by sulforhodamine B assay; type: functional; settings: BSY-1, 48 h
Procedure, shortened: (§1)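 Yamori 39-line human cancer panel, NCI method with modifications. Cells plated in RPMI 1640 plus 5% FBS, attached overnight, then exposed 48 h to compound at 10^-8, 10^-7, 10^-6, 10^-5 and 10^-4 M. Sulforhodamine B staining read at 525 nm; % growth = 100[(T−T0)/(C−T0)] from duplicate-point averages, with T0 the time-zero absorbance. GI50 is the concentration giving 50.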

St-4 = test: Growth inhibition of human St-4 cells after 48 hrs by sulforhodamine B assay; type: functional; settings: St-4, 48 h; procedure, shortened: as §1
DMS-273 = test: Growth inhibition of human DMS273 cells after 48 hrs by sulforhodamine B assay; type: functional; settings: DMS-273, 48 h; procedure, shortened: as §1
OVCAR-5 = test: Growth inhibition of human OVCAR5 cells after 48 hrs by sulforhodamine B assay; type: functional; settings: OVCAR-5, 48 h; procedure, shortened: as §1
[2] = Growth inhibition of human MKN1 cells after 48 hrs by sulforhodamine B assay; type: functional; settings: MKN-1, 48 h; procedure, shortened: as §1
NCI-H460 = test: Growth inhibition of human NCI-H460 cells after 48 hrs by sulforhodamine B assay; type: functional; settings: NCI-H460, 48 h; procedure, shortened: as §1
[3] = Growth inhibition of human RXF631L cells after 48 hrs by sulforhodamine B assay; type: functional; settings: RXF 631, 48 h; procedure, shortened: as §1
NCI-H522 = test: Growth inhibition of human NCI-H522 cells after 48 hrs by sulforhodamine B assay; type: functional; settings: NCI-H522, 48 h; procedure, shortened: as §1
DU-145 = test: Growth inhibition of human DU145 cells after 48 hrs by sulforhodamine B assay; type: functional; settings: DU-145, 48 h; procedure, shortened: as §1
[4] = Growth inhibition of human HBC4 cells after 48 hrs by sulforhodamine B assay; type: functional; settings: HBC4, 48 h; procedure, shortened: as §1
SF-539 = test: Growth inhibition of human SF539 cells after 48 hrs by sulforhodamine B assay; type: functional; settings: SF-539, 48 h; procedure, shortened: as §1
SNB-78 = test: Growth inhibition of human SNB78 cells after 48 hrs by sulforhodamine B assay; type: functional; settings: SNB-78, 48 h; procedure, shortened: as §1
[5] = biological target: T1, Protein kinase C delta type (Homo sapiens, UniProt Q05655); test: Inhibition of [3H]PDBu binding to PKCdelta-C1A domain peptide (unknown origin)
Procedure, shortened: (§2)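 Competitive [3H]PDBu binding used 14 or 40 nM PKCδ C1 peptide and 20 nM [3H]PDBu (19.6 Ci/mmol), in 50 mM Tris-maleate (pH 7.4 at 4 °C) with 50 µg/mL phosphatidylserine, 3 mg/mL bovine γ-globulin and varied inhibitor concentrations. IC50 was taken as 50% inhibition of specific binding. Ki was derived by the Sharkey–Blumberg method.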

HCT-15 = test: Growth inhibition of human HCT15 cells after 48 hrs by sulforhodamine B assay; type: functional; settings: HCT-15, 48 h; procedure, shortened: as §1
OVCAR-8 = test: Growth inhibition of human OVCAR8 cells after 48 hrs by sulforhodamine B assay; type: functional; settings: OVCAR-8, 48 h; procedure, shortened: as §1
PC-3 = test: Growth inhibition of human PC3 cells after 48 hrs by sulforhodamine B assay; type: functional; settings: PC-3, 48 h; procedure, shortened: as §1
[6] = Octanol-water partition coefficient, log P of the compound by HPLC analysis; type: physicochemical
Procedure, shortened: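 log P was estimated from HPLC retention, with column dead time measured using unretained formamide.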

SK-OV-3 = test: Growth inhibition of human SKOV3 cells after 48 hrs by sulforhodamine B assay; type: functional; settings: SK-OV-3, 48 h; procedure, shortened: as §1
U-251 = test: Growth inhibition of human U251 cells after 48 hrs by sulforhodamine B assay; type: functional; settings: U-251, 48 h; procedure, shortened: as §1
MKN-28 = test: Growth inhibition of human MKN28 cells after 48 hrs by sulforhodamine B assay; type: functional; settings: MKN-28, 48 h; procedure, shortened: as §1
SF-295 = test: Growth inhibition of human SF295 cells after 48 hrs by sulforhodamine B assay; type: functional; settings: SF-295, 48 h; procedure, shortened: as §1
KM12 = test: Growth inhibition of human KM12 cells after 48 hrs by sulforhodamine B assay; type: functional; settings: KM12, 48 h; procedure, shortened: as §1
[7] = Cytotoxicity against human Raji cells assessed as cell viability at 10^-7 M; type: cell-based; settings: read-out: Activity
[8] = Cytotoxicity against human Raji cells assessed as cell viability at 10^-6 M; type: cell-based; settings: read-out: Activity
HCT-116 = test: Growth inhibition of human HCT116 cells after 48 hrs by sulforhodamine B assay; type: functional; settings: HCT-116, 48 h; procedure, shortened: as §1
NCI-H226 = test: Growth inhibition of human NCI-H226 cells after 48 hrs by sulforhodamine B assay; type: functional; settings: NCI-H226, 48 h; procedure, shortened: as §1
[9] = Growth inhibition of human HCC2998 cells after 48 hrs by sulforhodamine B assay; type: functional; settings: HCC 2998, 48 h; procedure, shortened: as §1
MDA-MB-231 = test: Growth inhibition of human MDA-MB-231 cells after 48 hrs by sulforhodamine B assay; type: functional; settings: MDA-MB-231, 48 h; procedure, shortened: as §1
ACHN = test: Growth inhibition of human ACHN cells after 48 hrs by sulforhodamine B assay; type: functional; procedure, shortened: as §1
NCI-H23 = test: Growth inhibition of human NCI-H23 cells after 48 hrs by sulforhodamine B assay; type: functional; settings: NCI-H23, 48 h; procedure, shortened: as §1
DMS-114 = test: Growth inhibition of human DMS114 cells after 48 hrs by sulforhodamine B assay; type: functional; settings: DMS-114, 48 h; procedure, shortened: as §1
MKN-45 = test: Growth inhibition of human MKN45 cells after 48 hrs by sulforhodamine B assay; type: functional; settings: MKN-45, 48 h; procedure, shortened: as §1
LOX IMVI = test: Growth inhibition of human LOXIMVI cells after 48 hrs by sulforhodamine B assay; type: functional; procedure, shortened: as §1
MKN-74 = test: Growth inhibition of human MKN74 cells after 48 hrs by sulforhodamine B assay; type: functional; settings: MKN-74, 48 h; procedure, shortened: as §1
[10] = Growth inhibition of human HBC5 cells after 48 hrs by sulforhodamine B assay; type: functional; settings: HBC5, 48 h; procedure, shortened: as §1
MCF7 = test: Growth inhibition of human MCF7 cells after 48 hrs by sulforhodamine B assay; type: functional; settings: MCF7, 48 h; procedure, shortened: as §1
Human gammaherpesvirus 4 [11] = test: Induction of EBV-early antigen expressed in human Raji cells at 10^-6 M after 48 hrs by immunofluorescence assay relative to control; type: organism-based; settings: human gammaherpesvirus 4, raji, 1 µM
Procedure, shortened: (§3)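 Raji B-lymphoblastoid cells (5 × 10^5/mL) in RPMI 1640 with 10% FBS, with 4 mM sodium n-butyrate as synergist and test compound at 10^-7 or 10^-6 M (final DMSO 0.4%). Incubated 48 h at 37 °C under 5% CO2. Smears were stained by indirect immunofluorescence using NPC patient serum and FITC anti-human IgG. At least 500 cells counted; % EA-positive recorded; n = 3, SEM.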

A549 = test: Growth inhibition of human A549 cells after 48 hrs by sulforhodamine B assay; type: functional; settings: A549, 48 h; procedure, shortened: as §1
SNB-75 = test: Growth inhibition of human SNB75 cells after 48 hrs by sulforhodamine B assay; type: functional; settings: SNB-75, 48 h; procedure, shortened: as §1
[12] = biological target: T1, Protein kinase C delta type; test: Inhibition of [3H]PDBu binding to PKCdelta-C1B domain peptide (unknown origin); procedure, shortened: as §2
OVCAR-4 = test: Growth inhibition of human OVCAR4 cells after 48 hrs by sulforhodamine B assay; type: functional; settings: OVCAR-4, 48 h; procedure, shortened: as §1
OVCAR-3 = test: Growth inhibition of human OVCAR3 cells after 48 hrs by sulforhodamine B assay; type: functional; settings: OVCAR-3, 48 h; procedure, shortened: as §1
MKN-7 = test: Growth inhibition of human MKN7 cells after 48 hrs by sulforhodamine B assay; type: functional; settings: MKN-7, 48 h; procedure, shortened: as §1
SF-268 = test: Growth inhibition of human SF268 cells after 48 hrs by sulforhodamine B assay; type: functional; settings: SF-268, 48 h; procedure, shortened: as §1
HT-29 = test: Growth inhibition of human HT-29 cells after 48 hrs by sulforhodamine B assay; type: functional; settings: HT-29, 48 h; procedure, shortened: as §1
Human gammaherpesvirus 4 [13] = test: Induction of EBV-early antigen expressed in human Raji cells at 10^-7 M after 48 hrs by immunofluorescence assay relative to control; type: organism-based; settings: human gammaherpesvirus 4, raji, 0.1 µM; procedure, shortened: as §3

T1 sequence (Q05655 whole entry, the tested form may be a part): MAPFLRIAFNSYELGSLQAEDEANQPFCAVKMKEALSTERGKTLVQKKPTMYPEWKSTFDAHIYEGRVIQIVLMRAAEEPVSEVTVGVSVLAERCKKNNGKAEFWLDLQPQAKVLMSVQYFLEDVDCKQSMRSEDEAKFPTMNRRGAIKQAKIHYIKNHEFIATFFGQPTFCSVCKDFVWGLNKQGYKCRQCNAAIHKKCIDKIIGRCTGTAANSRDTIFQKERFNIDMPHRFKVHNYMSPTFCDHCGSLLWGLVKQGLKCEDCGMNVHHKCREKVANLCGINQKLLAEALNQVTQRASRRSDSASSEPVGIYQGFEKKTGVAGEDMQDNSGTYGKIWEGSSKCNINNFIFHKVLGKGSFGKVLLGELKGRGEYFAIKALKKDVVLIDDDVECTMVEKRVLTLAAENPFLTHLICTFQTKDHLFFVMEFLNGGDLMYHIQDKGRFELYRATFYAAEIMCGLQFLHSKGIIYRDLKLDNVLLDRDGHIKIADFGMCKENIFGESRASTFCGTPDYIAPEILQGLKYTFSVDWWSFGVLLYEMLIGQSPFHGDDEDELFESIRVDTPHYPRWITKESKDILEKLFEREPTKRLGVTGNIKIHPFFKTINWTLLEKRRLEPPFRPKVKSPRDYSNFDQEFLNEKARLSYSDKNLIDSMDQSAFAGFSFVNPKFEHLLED

SMILES: COc1cccc(CCCC[C@@H]2C[C@@H]3C[C@@]4(O[C@H](CCC4(C)C)CC(=O)O[C@@H](CO)CC(=O)O3)O2)c1
- GI50 [1]: 13.8 µM
- GI50 (St-4): 2.51 µM
- GI50 (DMS-273): 11 µM
- GI50 (OVCAR-5): 13.5 µM
- GI50 [2]: 11.5 µM
- GI50 (NCI-H460): 2.57 µM
- GI50 [3]: 13.8 µM
- GI50 (NCI-H522): 11.5 µM
- GI50 (DU-145): 13.8 µM
- GI50 [4]: 1.7 µM
- GI50 (SF-539): 10 µM
- GI50 (SNB-78): 17.4 µM
- Ki [5]: 0.33 µM
- GI50 (HCT-15): 18.2 µM
- GI50 (OVCAR-8): 17 µM
- GI50 (PC-3): 12 µM
- logP [6]: 4.4
- GI50 (SK-OV-3): 16.2 µM
- GI50 (U-251): 17 µM
- GI50 (MKN-28): 15.1 µM
- GI50 (SF-295): 10.2 µM
- GI50 (KM12): 13.8 µM
- viability at 0.1 µM [7]: 60%
- viability at 1 µM [8]: 60%
- GI50 (HCT-116): 13.5 µM
- GI50 (NCI-H226): 11.7 µM
- GI50 [9]: 7.94 µM
- GI50 (MDA-MB-231): 6.61 µM
- GI50 (ACHN): 11.5 µM
- GI50 (NCI-H23): 13.5 µM
- GI50 (DMS-114): 11 µM
- GI50 (MKN-45): 9.55 µM
- GI50 (LOX IMVI): 11 µM
- GI50 (MKN-74): 15.8 µM
- GI50 [10]: 18.6 µM
- GI50 (MCF7): 16.2 µM
- Activity (Human gammaherpesvirus 4 [11]): 5.2%
- GI50 (A549): 4.9 µM
- GI50 (SNB-75): 14.5 µM
- Ki [12]: 0.0097 µM
- GI50 (OVCAR-4): 15.8 µM
- GI50 (OVCAR-3): 12.6 µM
- GI50 (MKN-7): 19.1 µM
- GI50 (SF-268): 14.1 µM
- GI50 (HT-29): 11.2 µM
- Activity (Human gammaherpesvirus 4 [13]): 2.6%
